# Measured values as given in ChEMBL document CHEMBL1949593, “Stilbene-chalcone hybrids: design, synthesis, and evaluation as a new class of antimalarial scaffolds that trigger cell death through stage specific apoptosis” (J Med Chem, 2012).
# Calls of active or inactive are those of the source. The rule behind the calls is not given here.
# Assays:
# Plasmodium falciparum [1] = test: Reduction in parasitemia of chloroquine-sensitive Plasmodium falciparum 3D7 trophozoites at 6 uM after 48 hrs by Giemsa staining; format: functional, organism-based
# Plasmodium falciparum [2] = test: Induction of internucleosomal fragmentation in chloroquine-sensitive Plasmodium falciparum 3D7 trophozoites at 6 uM at 24 hrs by Hoechst 33342 staining; format: functional, organism-based
# Summary of the method: (§1)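 3D7 trophozoite cultures were treated 18 or 24 h, and ring cultures 24, 42 or 48 h. Parasites were stained with Hoechst 33342 for 10 min at room temperature, washed with PBS, and smeared. Condensed or fragmented chromatin (blue, 460 nm) was viewed by fluorescence microscopy.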
# [3] = Resistance index, ratio of IC50 for ring stage chloroquine-resistant Plasmodium falciparum INDO to IC50 for ring stage chloroquine-sensitive Plasmodium falciparum 3D7; format: functional
# Plasmodium falciparum [4] = test: Induction of apoptosis in chloroquine-sensitive Plasmodium falciparum 3D7 trophozoites assessed as nuclear condensation at 6 uM at 24 hrs by Giemsa staining; format: functional, organism-based
# [5] = Therapeutic index, ratio of IC50 for human HeLa cells to IC50 for ring stage chloroquine-sensitive Plasmodium falciparum 3D7; format: cell-based; conditions: read-out: Ratio IC50
# Summary of the method: (§2)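 HeLa or L929 fibroblasts were seeded at 10^4 cells per well in RPMI with 10% FBS, left overnight, then exposed 24 h at 37 °C, 5% CO2. MTT was added for 3 h; formazan was dissolved in DMSO and read at 570 nm. IC50 came from dose–response curves. Index = IC50(mammalian)/IC50(Pf 3D7, SYBR Green assay).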
# Plasmodium falciparum [6] = test: Antimalarial activity against chloroquine-sensitive Plasmodium falciparum 3D7 assessed as merozoites egress at 6 uM treated for 8 hrs followed by washout measured after 48 hrs by Giemsa staining; format: functional, organism-based
# Summary of the method: (§3)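 Highly synchronized 3D7 schizonts were exposed to drug for 8 h under normal culture conditions, alongside untreated controls. After a media wash, cultures were incubated for 48 h with or without drug. Giemsa-stained thin smears were examined microscopically for parasitemia and stage, and compared with control.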
# Plasmodium falciparum [7] = test: Induction of apoptosis in ring stage chloroquine-sensitive Plasmodium falciparum 3D7 assessed as nuclear condensation at 6 uM at 24 hrs by Giemsa staining; format: functional, organism-based
# Plasmodium falciparum [8] = test: Antimalarial activity against ring stage chloroquine-sensitive Plasmodium falciparum 3D7 infected in human O positive erythrocytes after 48 hrs by SYBR green 1 fluorescence assay; format: functional, organism-based; conditions: 3D7, 48 h
# Summary of the method: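 P. falciparum 3D7 in O+ human erythrocytes in complete RPMI with Albumax at 37 °C under 5% O2/5% CO2. Culture was sorbitol-synchronized to rings and plated at 2% hematocrit, 1% parasitemia. Drug range was 0–100 μM with 0.4% final DMSO, in triplicate. After 48 h, SYBR Green I fluorescence was read (ex 497/em 520 nm). IC50 was taken by visual matching of 50% growth inhibition.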
# Plasmodium falciparum [9] = test: Inhibition of RBC invasion of chloroquine-sensitive Plasmodium falciparum 3D7 schizonts at 6 uM treated for 8 hrs followed by washout measured after 48 hrs by Giemsa staining; format: functional, organism-based; summary of the method: as §3
# Plasmodium falciparum [10] = test: Growth inhibition of ring stage chloroquine-sensitive Plasmodium falciparum 3D7 at 6 uM treated for 48 hrs following washout incubated for 48 hrs in drug free medium by SYBR green 1-based fluorescence assay; format: functional, organism-based
# Summary of the method: (§4)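 Stage-specific exposure of synchronized 3D7: rings 48 h, trophozoites 24 h, schizonts 8 h. Drug was removed by media wash and cultures grew 48 h drug-free, in a separate triplicate set. Growth was read by SYBR Green I fluorescence and expressed as percent inhibition relative to drug-free control.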
# [11] = Resistance index, ratio of IC50 for ring stage chloroquine-resistant Plasmodium falciparum Dd2 to IC50 for ring stage chloroquine-sensitive Plasmodium falciparum 3D7; format: functional
# Plasmodium falciparum [12] = test: Growth inhibition of chloroquine-sensitive Plasmodium falciparum 3D7 schizonts at 6 uM treated for 8 hrs following washout incubated for 48 hrs in drug free medium by Giemsa staining; format: functional, organism-based
# Summary of the method: (§5)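 Highly synchronized 3D7 cultures were exposed by stage: rings 48 h, trophozoites 24 h, schizonts 8 h. After a media wash, cultures grew 48 h in drug-free complete RPMI, in triplicate. Giemsa smears were read by counting 3000 cells per stage; pycnotic parasites were scored nonviable. Inhibition is percent of drug-free control.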
# Plasmodium falciparum [13] = test: Antimalarial activity against ring stage chloroquine-resistant Plasmodium falciparum Dd2 infected in human O positive erythrocytes after 48 hrs by SYBR green 1 fluorescence assay; format: functional, organism-based; conditions: Dd2, 48 h
# Summary of the method: (§6)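 Ring-stage cultures were sorbitol-synchronized in O+ human erythrocytes in RPMI 1640 with 0.5% Albumax, hypoxanthine and gentamicin, then plated at 2% hematocrit and 1% parasitemia. Drugs were tested at 0–100 μM (final DMSO 0.4%) in triplicate for 48 h at 37 °C under 5% O2/5% CO2/90% N2. Read-out was SYBR Green I (ex 497/em 520 nm). IC50 was read visually as 50% growth inhibition, with chloroquine as control.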
# Plasmodium falciparum [14] = test: Antimalarial activity against chloroquine-sensitive Plasmodium falciparum 3D7 assessed as inhibition of schizonts growth at 6 uM treated for 8 hrs followed by washout measured after 48 hrs by Giemsa staining; format: functional, organism-based; summary of the method: as §3
# Plasmodium falciparum [15] = test: Induction of apoptosis in chloroquine-sensitive Plasmodium falciparum 3D7 trophozoites assessed as chromatin condensation at 6 uM at 18 hrs by Hoechst 33342 staining; format: functional, organism-based; summary of the method: as §1
# Plasmodium falciparum [16] = test: Growth inhibition of chloroquine-sensitive Plasmodium falciparum 3D7 trophozoites at 6 uM treated for 24 hrs following washout incubated for 48 hrs in drug free medium by SYBR green 1-based fluorescence assay; format: functional, organism-based; summary of the method: as §4
# Plasmodium falciparum [17] = test: Induction of internucleosomal fragmentation in ring stage chloroquine-sensitive Plasmodium falciparum 3D7 at 6 uM at 24 hrs by Hoechst 33342 staining; format: functional, organism-based; summary of the method: as §1
# Plasmodium falciparum [18] = test: Reduction in parasitemia of ring stage chloroquine-sensitive Plasmodium falciparum 3D7 at 6 uM after 48 hrs by Giemsa staining; format: functional, organism-based
# Plasmodium falciparum [19] = test: Antimalarial activity against ring stage chloroquine-resistant Plasmodium falciparum INDO infected in human O positive erythrocytes after 48 hrs by SYBR green 1 fluorescence assay; format: functional, organism-based; summary of the method: as §6
# Plasmodium falciparum [20] = test: Induction of apoptosis in ring stage chloroquine-sensitive Plasmodium falciparum 3D7 assessed as chromatin condensation at 6 uM at 18 hrs by Hoechst 33342 staining; format: functional, organism-based
# Plasmodium falciparum [21] = test: Growth inhibition of chloroquine-sensitive Plasmodium falciparum 3D7 trophozoites at 6 uM treated for 24 hrs following washout incubated for 48 hrs in drug free medium by Giemsa staining; format: functional, organism-based; summary of the method: as §5
# Plasmodium falciparum [22] = test: Induction of apoptosis in chloroquine-sensitive Plasmodium falciparum 3D7 trophozoites assessed as chromatin fragmentation at 6 uM at 18 hrs by Hoechst 33342 staining; format: functional, organism-based; summary of the method: as §1
# Plasmodium falciparum [23] = test: Growth inhibition of chloroquine-sensitive Plasmodium falciparum 3D7 schizonts at 6 uM treated for 8 hrs following washout incubated for 48 hrs in drug free medium by SYBR green 1-based fluorescence assay; format: functional, organism-based; summary of the method: as §4
# Plasmodium falciparum [24] = test: Induction of apoptosis in ring stage chloroquine-sensitive Plasmodium falciparum 3D7 assessed as disruption of mitochondrial membrane potential at 6 uM by JC-1 staining; format: functional, organism-based
# Summary of the method: (§7)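 3D7 ring cultures were treated 24, 42 or 48 h, and trophozoite cultures 18 or 24 h. Parasites were stained with JC-1 for 20 min at 37 °C and viewed as wet mounts by fluorescence microscopy. Red-orange aggregate signal (590 nm) indicates intact ΔΨm; green monomer signal (525 nm) indicates dissipation.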
# [25] = Therapeutic index, ratio of IC50 for […] cells to IC50 for ring stage chloroquine-sensitive Plasmodium falciparum 3D7; format: cell-based; conditions: mouse, read-out: Ratio IC50; summary of the method: as §2
# [26] = Inhibition of Plasmodium falciparum falcipain-2 using benzyloxycarbonyl-Phe-Arg-7-amino-4-methyl coumarin hydrochloride as substrate preincubated for 10 mins prior substrate addition by fluorimetric assay
# Summary of the method: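 Recombinant falcipain-2 (2 μg) was preincubated 10 min at room temperature with or without compound, in triplicate. Buffer was 100 mM sodium acetate pH 5.5 with 10 mM DTT and 1% final DMSO. Z-Phe-Arg-AMC was then added at 10 μM final. AMC release was read at ex 355/em 460 nm. IC50 was taken by visual matching of 50% inhibition.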
# Plasmodium falciparum [27] = test: Growth inhibition of chloroquine-sensitive Plasmodium falciparum 3D7 trophozoites at 6 uM treated for 18 hrs followed by washout measured after 54 hrs by Giemsa staining; format: functional, organism-based
# Plasmodium falciparum [28] = test: Induction of apoptosis in chloroquine-sensitive Plasmodium falciparum 3D7 trophozoites assessed as disruption of mitochondrial membrane potential at 6 uM by JC-1 staining; format: functional, organism-based; summary of the method: as §7
# Plasmodium falciparum [29] = test: Growth inhibition of ring stage chloroquine-sensitive Plasmodium falciparum 3D7 at 6 uM treated for 48 hrs followed by washout measured after 48 hrs by Giemsa staining; format: functional, organism-based; summary of the method: as §5
# Plasmodium falciparum [30] = test: Induction of apoptosis in ring stage chloroquine-sensitive Plasmodium falciparum 3D7 assessed as chromatin fragmentation at 6 uM at 18 hrs by Hoechst 33342 staining; format: functional, organism-based
compound,measurement,setting,value
COc1cc(OC)c(OC)cc1/C=C/C(=O)c1ccc(/C=C/c2cc(OC)c(O)c(OC)c2)cc1,Activity,Plasmodium falciparum [1],Active
same,Activity,Plasmodium falciparum [2],Active
same,Ratio IC50,[3],0.64
same,Activity,Plasmodium falciparum [4],Active
same,selectivity ratio,[5],42.3
same,inhibition,Plasmodium falciparum [6],inactive
same,Activity,Plasmodium falciparum [7],Active
same,IC50,Plasmodium falciparum [8],2.2 µM
same,inhibition,Plasmodium falciparum [9],inactive
same,growth inhibition (GI),Plasmodium falciparum [10],Active
same,Ratio IC50,[11],2.9
same,growth inhibition (GI),Plasmodium falciparum [12],inactive
same,IC50,Plasmodium falciparum [13],6.4 µM
same,growth inhibition (GI),Plasmodium falciparum [14],inactive
same,Activity,Plasmodium falciparum [15],Active
same,growth inhibition (GI),Plasmodium falciparum [16],Active
same,Activity,Plasmodium falciparum [17],inactive
same,Activity,Plasmodium falciparum [18],Active
same,IC50,Plasmodium falciparum [19],1.4 µM
same,Activity,Plasmodium falciparum [20],Active
same,growth inhibition (GI),Plasmodium falciparum [21],Active
same,Activity,Plasmodium falciparum [22],Active
same,growth inhibition (GI),Plasmodium falciparum [23],inactive
same,Activity,Plasmodium falciparum [24],Active
same,selectivity ratio,[25],45.5
same,IC50,[26],37.5 µM
same,growth inhibition (GI),Plasmodium falciparum [27],Active
same,Activity,Plasmodium falciparum [28],Active
same,growth inhibition (GI),Plasmodium falciparum [29],Active
same,Activity,Plasmodium falciparum [30],Active
